Results taken from ChEMBL document CHEMBL1156480, “Insensitivity to Abeta42-lowering nonsteroidal anti-inflammatory drugs and gamma-secretase inhibitors is common among aggressive presenilin-1 mutations” (J Biol Chem, 2007).

What was measured:
[1] = molecular target: Presenilin-1 (Homo sapiens) (UniProt P49768); assay: Reduction of human wild type PS1-induced amyloid beta-40 level in CHO cells overexpressing human APP751 at 0.1 nM after 24 hrs by liquid phase electrochemiluminescence assay relative to control; type: cell-based; set-up: scale not given: the % may be the effect or the level left
[2] = system: CHO; assay: Reduction of human PS1 delta exon9 mutant-induced amyloid beta-40 level in CHO cells overexpressing human APP751 at 0.1 nM after 24 hrs by liquid phase electrochemiluminescence assay relative to control; type: cell-based; set-up: scale not given: the % may be the effect or the level left
Summary of the method: (§1)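 APP751 CHO cells stably expressing PS1-ΔExon9, PS1-L166P or PS1-WT, cultured in parallel in serum-containing medium. Treated 24 h with increasing γ-secretase inhibitor concentrations or DMSO. Conditioned-media Abeta40/Abeta42 quantified by LPECL against synthetic peptide standards (16–2000 pg/ml). Duplicates normalized to DMSO. n = 3, one-way ANOVA with Dunnett's test versus PS1-WT.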

[3] = system: Presenilin-1 (Homo sapiens), P49768 [L166P]; assay: Reduction of human PS1 L166P mutant-induced amyloid beta-40 level in CHO cells overexpressing human APP751 at 0.1 nM after 24 hrs by liquid phase electrochemiluminescence assay relative to control; type: cell-based; set-up: scale not given: the % may be the effect or the level left; summary of the method: as §1
[4] = molecular target: Presenilin-1 (Homo sapiens) (UniProt P49768); assay: Reduction of human wild type PS1-induced amyloid beta-40 level in CHO cells overexpressing human APP751 at 0.2 nM after 24 hrs by liquid phase electrochemiluminescence assay relative to control; type: cell-based; set-up: scale not given: the % may be the effect or the level left
[5] = system: CHO; assay: Reduction of human PS1 delta exon9 mutant-induced amyloid beta-40 level in CHO cells overexpressing human APP751 at 0.2 nM after 24 hrs by liquid phase electrochemiluminescence assay relative to control; type: cell-based; set-up: scale not given: the % may be the effect or the level left; summary of the method: as §1
[6] = system: Presenilin-1 (Homo sapiens), P49768 [L166P]; assay: Reduction of human PS1 L166P mutant-induced amyloid beta42 level in CHO cells overexpressing human APP751 at 0.2 nM after 24 hrs by liquid phase electrochemiluminescence assay relative to control; type: cell-based; set-up: scale not given: the % may be the effect or the level left; summary of the method: as §1
[7] = molecular target: Presenilin-1 (Homo sapiens) (UniProt P49768); assay: Reduction of human wild type PS1-induced amyloid beta-42 level in CHO cells overexpressing human APP751 at 0.5 nM after 24 hrs by liquid phase electrochemiluminescence assay relative to control; type: cell-based; set-up: scale not given: the % may be the effect or the level left
[8] = system: CHO; assay: Reduction of human PS1 delta exon9 mutant-induced amyloid beta42 level in CHO cells overexpressing human APP751 at 0.5 nM after 24 hrs by liquid phase electrochemiluminescence assay relative to control; type: cell-based; set-up: scale not given: the % may be the effect or the level left
[9] = system: Presenilin-1 (Homo sapiens), P49768 [L166P]; assay: Reduction of human PS1 L166P mutant-induced amyloid beta42 level in CHO cells overexpressing human APP751 at 0.5 nM after 24 hrs by liquid phase electrochemiluminescence assay relative to control; type: cell-based; set-up: scale not given: the % may be the effect or the level left; summary of the method: as §1
[10] = system: Mus musculus; assay: Reduction of amyloid beta-42 level in Tg2576 mouse brain at 10 mg/kg, po after 3 hrs by ELISA relative to control; type: functional; set-up: scale not given: the % may be the effect or the level left
Summary of the method: (§2)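 Mice given one oral 10 mg/kg dose in 0.5% tylose, or vehicle alone; the lines cover 5-month-old Tg2576 (Swedish APP) mice and 2-month-old APPPS1 (Swedish APP + human PS1-L166P, Thy-1 promoter) mice. Killed 3 h post-dose. Brain homogenized in Tris buffer with 0.2% Triton X-100 and spun 1 h at 200,000 x g. Soluble supernatant Abeta40 (6E10 capture) and Abeta42 measured by sandwich ELISA. n = 4–6, paired t-test.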

[11] = system: Mus musculus; assay: Reduction of amyloid beta-40 level in Swedish APP and human PS1-L166P APPPS1 transgenic mouse brain at 10 mg/kg, po after 3 hrs by ELISA relative to control; type: functional; set-up: scale not given: the % may be the effect or the level left; summary of the method: as §2
[12] = system: Mus musculus; assay: Reduction of amyloid beta42 level in Swedish APP and human PS1-L166P APPPS1 transgenic mouse brain at 10 mg/kg, po after 3 hrs by ELISA relative to control; type: functional; set-up: scale not given: the % may be the effect or the level left; summary of the method: as §2
[13] = Reduction of human PS1 delta exon9 mutant-induced amyloid beta-42 level in CHO cells overexpressing human APP751after 24 hrs by liquid phase electrochemiluminescence assay relative to control; type: cell-based
[14] = Reduction of human PS1 delta exon9 mutant-induced amyloid beta-40 level in CHO cells overexpressing human APP751after 24 hrs by liquid phase electrochemiluminescence assay relative to control; type: cell-based
[15] = system: Mus musculus; assay: Reduction of amyloid beta40 level in Tg2576 mouse brain at 10 mg/kg, po after 3 hrs by ELISA; type: functional; summary of the method: as §2
[16] = system: Mus musculus; assay: Reduction of amyloid beta-42 level in Tg2576 mouse brain at 10 mg/kg, po after 3 hrs by ELISA; type: functional; summary of the method: as §2
[17] = system: Mus musculus; assay: Reduction of amyloid beta-40 level in Swedish APP and human PS1-L166P APPPS1 transgenic mouse brain at 10 mg/kg, po after 3 hrs by ELISA; type: functional; summary of the method: as §2
[18] = system: Mus musculus; assay: Reduction of amyloid beta-42 level in Swedish APP and human PS1-L166P APPPS1 transgenic mouse brain at 10 mg/kg, po after 3 hrs by ELISA; type: functional; summary of the method: as §2
[19] = system: Mus musculus; assay: Reduction of amyloid beta-40 level in Tg2576 mouse brain at 10 mg/kg, po after 3 hrs by ELISA relative to control; type: functional; set-up: scale not given: the % may be the effect or the level left; summary of the method: as §2
[20] = system: Presenilin-1 (Homo sapiens), P49768 [L166P]; assay: Reduction of human PS1 L166P mutant-induced amyloid beta40 level in CHO cells overexpressing human APP751 at 0.2 nM after 24 hrs by liquid phase electrochemiluminescence assay relative to control; type: cell-based; set-up: scale not given: the % may be the effect or the level left; summary of the method: as §1
[21] = molecular target: Presenilin-1 (Homo sapiens) (UniProt P49768); assay: Reduction of human wild type PS1-induced amyloid beta40 level in CHO cells overexpressing human APP751 at 0.5 nM after 24 hrs by liquid phase electrochemiluminescence assay relative to control; type: cell-based; set-up: scale not given: the % may be the effect or the level left
[22] = system: CHO; assay: Reduction of human PS1 delta exon9 mutant-induced amyloid beta40 level in CHO cells overexpressing human APP751 at 0.5 nM after 24 hrs by liquid phase electrochemiluminescence assay relative to control; type: cell-based; set-up: scale not given: the % may be the effect or the level left
[23] = system: Presenilin-1 (Homo sapiens), P49768 [L166P]; assay: Reduction of human PS1 L166P mutant-induced amyloid beta40 level in CHO cells overexpressing human APP751 at 0.5 nM after 24 hrs by liquid phase electrochemiluminescence assay relative to control; type: cell-based; set-up: scale not given: the % may be the effect or the level left; summary of the method: as §1
[24] = molecular target: Presenilin-1 (Homo sapiens) (UniProt P49768); assay: Reduction of human wild type PS1-induced amyloid beta42 level in CHO cells overexpressing human APP751 at 0.1 nM after 24 hrs by liquid phase electrochemiluminescence assay relative to control; type: cell-based; set-up: scale not given: the % may be the effect or the level left
[25] = system: CHO; assay: Reduction of human PS1 delta exon9 mutant-induced amyloid beta42 level in CHO cells overexpressing human APP751 at 0.1 nM after 24 hrs by liquid phase electrochemiluminescence assay relative to control; type: cell-based; set-up: scale not given: the % may be the effect or the level left
[26] = system: Presenilin-1 (Homo sapiens), P49768 [L166P]; assay: Reduction of human PS1 L166P mutant-induced amyloid beta42 level in CHO cells overexpressing human APP751 at 0.1 nM after 24 hrs by liquid phase electrochemiluminescence assay relative to control; type: cell-based; set-up: scale not given: the % may be the effect or the level left; summary of the method: as §1
[27] = molecular target: Presenilin-1 (Homo sapiens) (UniProt P49768); assay: Reduction of human wild type PS1-induced amyloid beta42 level in CHO cells overexpressing human APP751 at 0.2 nM after 24 hrs by liquid phase electrochemiluminescence assay relative to control; type: cell-based; set-up: scale not given: the % may be the effect or the level left
[28] = system: CHO; assay: Reduction of human PS1 delta exon9 mutant-induced amyloid beta42 level in CHO cells overexpressing human APP751 at 0.2 nM after 24 hrs by liquid phase electrochemiluminescence assay relative to control; type: cell-based; set-up: scale not given: the % may be the effect or the level left

Activity [1]: 64.2% | Activity [3]: 66.6% | Activity [4]: 15.8% | Activity [6]: 57.7% | Activity [7]: 4.75% | Activity [9]: 28.7% | EC50 [13]: 0.352 nM | EC50 [14]: 0.358 nM | Activity [20]: 36.2% | Activity [21]: 5.6% | Activity [23]: 11.7% | Activity [24]: 71% | Activity [26]: 85.2% | Activity [27]: 18.8%
Compound: C[C@H](NC(=O)[C@@H](O)c1cc(F)cc(F)c1)C(=O)N[C@@H]1C(=O)N(C)c2ccccc2-c2ccccc21
Activity [2]: 92.6% | Activity [5]: 72.9% | Activity [8]: 26.5% | Activity [10]: 89% | Activity [11]: 81.2% | Activity [12]: 17.1% | Activity [15]: 1.23 pmol/g | Activity [16]: 0.21 pmol/g | Activity [17]: 0.42 pmol/g | Activity [18]: 2.9 pmol/g | Activity [19]: 85% | Activity [22]: 26.7% | Activity [25]: 94.4% | Activity [28]: 72%
